From ChEMBL document CHEMBL1177716, “Kinesin spindle protein (KSP) inhibitors with 2,3-fused indole scaffolds” (J Med Chem, 2010) come the findings set out here.

A word on the IC50: it is the concentration that gives 50% inhibition.

Calls of active or inactive are those of the source. The rule behind the calls is not given here.

Assay [1] concerns the target T1, Kinesin-like protein KIF11 (Homo sapiens, UniProt P52732).
T1 sequence (P52732 whole entry): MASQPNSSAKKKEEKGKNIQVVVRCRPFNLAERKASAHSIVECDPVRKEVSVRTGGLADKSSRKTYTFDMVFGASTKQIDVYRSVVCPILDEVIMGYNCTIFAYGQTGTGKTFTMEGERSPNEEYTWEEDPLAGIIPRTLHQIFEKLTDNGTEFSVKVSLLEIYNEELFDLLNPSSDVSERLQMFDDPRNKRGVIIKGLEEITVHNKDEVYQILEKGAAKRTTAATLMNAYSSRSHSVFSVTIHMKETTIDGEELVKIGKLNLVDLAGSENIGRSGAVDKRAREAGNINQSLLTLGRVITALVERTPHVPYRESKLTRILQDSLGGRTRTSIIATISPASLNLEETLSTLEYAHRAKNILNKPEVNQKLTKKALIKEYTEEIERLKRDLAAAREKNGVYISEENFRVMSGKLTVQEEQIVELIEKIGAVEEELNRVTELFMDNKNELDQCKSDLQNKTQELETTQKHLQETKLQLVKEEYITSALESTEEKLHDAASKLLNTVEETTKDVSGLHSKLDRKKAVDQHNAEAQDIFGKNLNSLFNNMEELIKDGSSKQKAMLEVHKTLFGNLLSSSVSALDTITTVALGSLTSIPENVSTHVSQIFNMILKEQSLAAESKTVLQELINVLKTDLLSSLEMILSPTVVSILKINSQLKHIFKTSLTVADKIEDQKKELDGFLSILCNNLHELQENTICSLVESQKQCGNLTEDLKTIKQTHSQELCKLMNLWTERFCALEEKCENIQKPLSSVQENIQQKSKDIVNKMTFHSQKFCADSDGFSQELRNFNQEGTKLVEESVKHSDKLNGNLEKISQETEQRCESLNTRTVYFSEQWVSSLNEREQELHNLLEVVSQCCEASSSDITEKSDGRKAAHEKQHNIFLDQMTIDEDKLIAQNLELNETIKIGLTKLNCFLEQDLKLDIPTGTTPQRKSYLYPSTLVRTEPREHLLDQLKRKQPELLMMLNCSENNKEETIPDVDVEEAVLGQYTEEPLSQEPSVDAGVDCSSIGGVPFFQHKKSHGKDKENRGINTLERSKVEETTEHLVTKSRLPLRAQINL
Description: Inhibition of human C-terminally His6-tagged microtubule-activated KSP motor domain ATPase activity after 30 mins by luciferase-derived luminescence assay.

Assay [2] deals with T2, Kinesin-like protein KIF23 (Homo sapiens) (UniProt Q02241).
T2 sequence (whole entry): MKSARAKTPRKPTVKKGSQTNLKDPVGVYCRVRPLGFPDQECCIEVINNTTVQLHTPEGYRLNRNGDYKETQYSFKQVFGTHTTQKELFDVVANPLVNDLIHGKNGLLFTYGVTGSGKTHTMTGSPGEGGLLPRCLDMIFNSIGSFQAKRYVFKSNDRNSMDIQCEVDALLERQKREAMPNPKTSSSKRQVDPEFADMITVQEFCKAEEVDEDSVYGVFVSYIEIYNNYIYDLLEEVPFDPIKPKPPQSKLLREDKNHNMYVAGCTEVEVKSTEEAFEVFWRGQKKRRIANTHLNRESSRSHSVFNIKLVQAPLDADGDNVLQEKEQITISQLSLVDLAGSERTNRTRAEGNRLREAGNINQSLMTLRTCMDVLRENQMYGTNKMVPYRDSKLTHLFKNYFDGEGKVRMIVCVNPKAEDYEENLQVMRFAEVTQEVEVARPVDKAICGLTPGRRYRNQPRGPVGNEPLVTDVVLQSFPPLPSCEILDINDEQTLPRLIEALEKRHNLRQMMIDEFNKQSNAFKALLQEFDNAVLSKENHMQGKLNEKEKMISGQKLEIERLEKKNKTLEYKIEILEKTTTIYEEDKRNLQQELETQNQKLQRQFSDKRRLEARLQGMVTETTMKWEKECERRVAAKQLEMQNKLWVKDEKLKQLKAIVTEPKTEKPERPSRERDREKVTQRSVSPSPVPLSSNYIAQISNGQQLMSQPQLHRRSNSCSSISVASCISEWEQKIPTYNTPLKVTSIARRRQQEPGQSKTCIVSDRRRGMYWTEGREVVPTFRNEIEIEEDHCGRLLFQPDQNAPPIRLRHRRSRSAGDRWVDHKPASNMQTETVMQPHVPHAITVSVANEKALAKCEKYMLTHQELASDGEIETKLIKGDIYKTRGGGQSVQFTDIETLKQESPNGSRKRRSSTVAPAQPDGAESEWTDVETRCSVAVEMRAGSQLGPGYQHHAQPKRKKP
Description: Inhibition of MKLP-1 ATPase activity at 20 uM.

Another assay concerns HeLa. Description: Cell cycle arrest in human HeLa cells assessed as accumulation at M phase at 36 uM after 20 hrs by DAPI staining relative to taxol. In kind it is functional. The note with it: in the assay text read “at 32 uM” for “at 36 uM”. The essentials: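 HeLa cells were exposed to compound for 20 h and scored for M-phase arrest. Mitotic index was expressed as a percentage of the induction given by 0.1 μM taxol.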

In assay [1], `FC(F)(F)c1ccc2[nH]c3ccccc3c2c1` came in with a half-maximal inhibitory concentration (IC50) of 950 nM. In assay [2], the inhibition result was “inactive”. Further, in the assay on HeLa, the Activity came to 57%.
In the same order, the values of `CC(C)(C)c1ccc2c(c1)[nH]c1ccccc12` are 300 nM, “inactive” and 37%.
As to `FC(F)(F)c1ccc2c(c1)[nH]c1ccccc12`, in assay [1], the IC50 came out at 260 nM. For the same compound, in assay [2], the inhibition result is “inactive”.
